{
  "source": "paper PMC2773842",
  "about": "(Cellular and Molecular Life Sciences: CMLS, 2006)",
  "key": {"[1]": {"biological_target": "insulin hexamer (Homo sapiens, UniProt P01308)", "sequence (P01308 25-54 limits assumed)": "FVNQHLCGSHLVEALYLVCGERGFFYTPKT", "sequence (P01308 90-110 limits assumed)": "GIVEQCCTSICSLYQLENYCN", "assay": "ESI-MS analysis of insulin oligomer states in insulin/C-peptide mixtures"}, "[2]": {"biological_target": "T1, chip-bound C-peptide (Homo sapiens, UniProt P01308)", "T1 sequence (P01308 57-87 limits assumed)": "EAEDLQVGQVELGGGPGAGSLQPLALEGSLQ", "assay": "SPR binding of C-peptide in solution to chip-bound C-peptide", "outline": "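Peptide was immobilised on the sensor chip by surface thiol coupling via the C-terminus (up to 5000 RU) or amine coupling via the N-terminus (up to 1000 RU). The same peptide was run as analyte at 20 µl/min, diluted from a 600 µM stock in H2O/HCl pH 5. Running buffers spanned pH 3–7 (citrate, bis-Tris or Tris/HCl, 10 mM) with 100 mM NaCl and 0.005% SP20.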"}, "[3]": {"biological_target": "insulin-insulin interactions (chip-bound insulin) (Homo sapiens, UniProt P01308)", "sequence (P01308 25-54 limits assumed)": "as the sequence (P01308 25-54 limits assumed) above", "type": "binding", "details": "peptide mixed with insulin analyte", "outline": "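Biacore SPR with insulin immobilized either C-terminally (surface thiol coupling, up to 5000 RU) or N-terminally (amine coupling, up to 1000 RU). Test peptide was premixed with insulin analyte at 1, 5, 10 and 20 µM and flowed at 20 µl/min. Running buffer was 10 mM Na citrate pH 5 with 100 mM NaCl and 0.005% SP20. Curves are averages of three runs after blank subtraction.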"}},
  "data": [
    {"substance": "C-peptide", "values": [
      {"measurement": "effects on insulin in ESI-MS compared with scrambled C-peptide", "setting": "[1]; at low peptide concentrations", "result": "slightly more effects on insulin than scrambled C-peptide"},
      {"measurement": "insulin hexamer signals in ESI mass spectra", "setting": "[1]; nano-ESI-MS, pH 5, insulin 30 µM and C-peptide 30 µM (1:1)", "result": "markedly decreased from their level in insulin solutions to an absence in insulin-C-peptide mixtures"},
      {"measurement": "binding of C-peptide in solution to chip-bound C-peptide", "setting": "[2]", "result": "no evidence for such binding"},
      {"measurement": "effect on rate of dissociation in insulin-insulin SPR", "setting": "[3]", "result": "slightly reduce the rate of dissociation"}
    ]}
  ]
}
